24 molecules from ChEMBL document CHEMBL1122378, “Antiallergic agents. 2. N-(1H-tetrazol-5-yl)-6-phenyl-2-pyridinecarboxamides” (1983) can be followed below.

One may read the inhibition in vivo as the share of the control response that was lost under treatment. High values mean strong suppression, low ones little suppression.

Format in all cases: functional
Assay [1] has as its system Rattus norvegicus. As to the kind of experiment: Antiallergic activity against passive cutaneous anaphylaxis (PCA) in male Sprague-Dawley rats after 3.0 mg/kg oral administration;p<0.1. An outline of the steps:
(§1)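 IgE antiserum raised in male Sprague-Dawley rats (ca. 200 g) by immunization with Ascaris suum extract (2 then 0.2 mg protein), bled 2 weeks after the second dose. Recipients got 0.05 mL diluted antiserum intracutaneously on the back. Blued area (product of two diameters) was read at 30 min.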

Assay [2] deals with Rattus norvegicus. Description: Inhibition of passive cutaneous anaphylaxis in male Sprague-Dawley rats following 10 mg/kg p.o. administration. As to conditions: route oral. The method in brief: as §1
For assay [3], the system named is Rattus norvegicus. As to the kind of experiment: Antiallergic activity against passive cutaneous anaphylaxis (PCA) in male Sprague-Dawley rats after 3.0 mg/kg oral administration;p<0.1. The method in brief:
as §1

Assay [4] concerns Rattus norvegicus. As to the kind of experiment: Inhibition of passive cutaneous anaphylaxis in male Sprague-Dawley rats following 1 mg/kg p.o. administration; Not significant. To be noted: route oral. The method in brief:
as §1

The test system of assay [5] is Rattus norvegicus. As to the kind of experiment: Antiallergic activity against passive cutaneous anaphylaxis (PCA) in male Sprague-Dawley rats after 10.0 mg/kg oral administration;not statistically significant. The method in brief: as §1
The test system of assay [6] is Rattus norvegicus. As to the kind of experiment: Antiallergic activity against passive cutaneous anaphylaxis (PCA) in male Sprague-Dawley rats after 3.0 mg/kg oral administration;not statistically significant. The method in brief:
as §1

The test system of assay [7] is Rattus norvegicus. Description: Antiallergic activity against passive cutaneous anaphylaxis (PCA) in male Sprague-Dawley rats after 0.3 mg/kg oral administration;p<0.1. The method in brief:
as §1

For assay [8], the system named is Rattus norvegicus. Description: Antiallergic activity against passive cutaneous anaphylaxis (PCA) in male Sprague-Dawley rats after 3.0 mg/kg oral administration. An outline of the steps:
as §1

Assay [9] has as its system Rattus norvegicus. As to the kind of experiment: Antiallergic activity against passive cutaneous anaphylaxis (PCA) in male Sprague-Dawley rats after 10.0 mg/kg oral administration;p<0.1. An outline of the steps:
as §1

Assay [10] relates to Rattus norvegicus. Description: Antiallergic activity against passive cutaneous anaphylaxis (PCA) in male Sprague-Dawley rats after 1.0 mg/kg oral administration;p<0.1. An outline of the steps:
as §1

The test system of assay [11] is Rattus norvegicus. As to the kind of experiment: Antiallergic activity against passive cutaneous anaphylaxis (PCA) in male Sprague-Dawley rats after 1.0 mg/kg oral administration. The method in brief: as §1
Assay [12] concerns Rattus norvegicus. Description: Inhibition of passive cutaneous anaphylaxis in male Sprague-Dawley rats following 0.3 mg/kg p.o. administration; Not significant. As to conditions: route oral. The method in brief: as §1
Assay [13] has as its system Rattus norvegicus. As to the kind of experiment: Antiallergic activity against passive cutaneous anaphylaxis (PCA) in male Sprague-Dawley rats after 0.3 mg/kg oral administration. The method in brief:
as §1

Molecule `CCCc1cc(C(=O)Nc2nn[nH]n2)nc(-c2ccccc2)c1` registered an inhibition in vivo at 3 mg/kg in the assay with Rattus norvegicus [1] of 22%. This molecule returned an inhibition in vivo at 10 mg/kg with Rattus norvegicus [2] of 85%.

`Cc1cc(C(=O)Nc2nn[nH]n2)nc(-c2cccc(N)c2)c1` yielded an inhibition in vivo at 3 mg/kg in the assay on Rattus norvegicus [3] of 50%. In the assay with Rattus norvegicus [4], the inhibition in vivo at 1 mg/kg stood at 29%.

In turn, `O=C(Nc1nn[nH]n1)c1cc(Cl)cc(-c2ccc([N+](=O)[O-])cc2)n1` yielded an inhibition in vivo at 10 mg/kg with Rattus norvegicus [5] of 48%. This molecule also displayed an inhibition in vivo at 3 mg/kg in the assay on Rattus norvegicus [6] of 23%.

Turning to `CCOc1cc(C(=O)Nc2nn[nH]n2)nc(-c2ccccc2)c1`, testing at 3 mg/kg in the assay with Rattus norvegicus [3] gave an inhibition in vivo of 51%. Further, at 1 mg/kg the inhibition in vivo with Rattus norvegicus [4] was 29%.

For `CCc1ccc(-c2cccc(C(=O)Nc3nn[nH]n3)n2)cc1`, the inhibition in vivo at 0.3 mg/kg in the assay on Rattus norvegicus [7] was determined as 14%. For the same molecule, in the assay on Rattus norvegicus [4], the inhibition in vivo at 1 mg/kg amounted to 39%.

The molecule `O=C(Nc1nn[nH]n1)c1cc(Cl)cc(-c2ccc(Cl)cc2)n1` displayed an inhibition in vivo at 3 mg/kg in the assay with Rattus norvegicus [8] of 11%. In addition, in the assay with Rattus norvegicus [9], testing at 10 mg/kg gave an inhibition in vivo of 63%.

As for `COc1cc(C(=O)Nc2nn[nH]n2)nc(-c2ccc(N)cc2)c1`, in the assay with Rattus norvegicus [7], 0.3 mg/kg produced 12% inhibition in vivo. Besides, testing at 1 mg/kg in the assay on Rattus norvegicus [10] gave an inhibition in vivo of 50%.

Take `COc1cc(C(=O)Nc2nn[nH]n2)nc(-c2cccc(N)c2)c1`: the inhibition in vivo at 3 mg/kg in the assay on Rattus norvegicus [8] is 41%. Also, the inhibition in vivo at 10 mg/kg in the assay with Rattus norvegicus [9] was determined as 58%. This molecule also gave an inhibition in vivo at 1 mg/kg in the assay with Rattus norvegicus [10] of 27%.

In the assay with Rattus norvegicus [8], `COc1cc(C(=O)Nc2nn[nH]n2)nc(-c2cc(OC)c(OC)c(OC)c2)c1` displayed an inhibition in vivo at 3 mg/kg of 0%. In the assay on Rattus norvegicus [5], this molecule showed an inhibition in vivo at 10 mg/kg of 25%.

Take `CCc1ccc(-c2cc(Cl)cc(C(=O)Nc3nn[nH]n3)n2)cc1`: in the assay on Rattus norvegicus [8], the inhibition in vivo at 3 mg/kg was determined as 100%. This molecule showed an inhibition in vivo at 1 mg/kg in the assay with Rattus norvegicus [11] of 49%. The same molecule gave an inhibition in vivo at 0.3 mg/kg with Rattus norvegicus [7] of 13%.

In turn, `COc1cc(C(=O)Nc2nn[nH]n2)nc(-c2ccc(C(C)(C)C)cc2)c1` registered an inhibition in vivo at 3 mg/kg with Rattus norvegicus [3] of 68%. The molecule further yielded an inhibition in vivo at 1 mg/kg in the assay with Rattus norvegicus [4] of 29%.

Turning to `CCCCc1ccc(-c2cc(C)cc(C(=O)Nc3nn[nH]n3)n2)cc1`, the inhibition in vivo at 3 mg/kg in the assay with Rattus norvegicus [8] worked out at 67%. For the same molecule, at 1 mg/kg the inhibition in vivo in the assay on Rattus norvegicus [10] was 42%. In the assay on Rattus norvegicus [12], 0.3 mg/kg produced 17% inhibition in vivo.

`O=C(Nc1nn[nH]n1)c1cccc(-c2ccccc2)n1`: the inhibition in vivo at 3 mg/kg in the assay with Rattus norvegicus [8] amounted to 74%. The molecule also had an inhibition in vivo at 10 mg/kg in the assay with Rattus norvegicus [2] of 81%. Moreover, in the assay with Rattus norvegicus [10], the inhibition in vivo at 1 mg/kg is 36%.

In the case of `CCc1ccc(-c2cc(C)cc(C(=O)Nc3nn[nH]n3)n2)cc1`, 3 mg/kg produced 35% inhibition in vivo in the assay on Rattus norvegicus [1]. Further, the inhibition in vivo at 10 mg/kg in the assay on Rattus norvegicus [2] was determined as 100%.

In the case of `Cc1cc(C(=O)Nc2nn[nH]n2)nc(-c2ccc(N)cc2)c1`, testing at 3 mg/kg in the assay with Rattus norvegicus [8] gave an inhibition in vivo of 100%. The inhibition in vivo at 1 mg/kg in the assay with Rattus norvegicus [11] came to 75%. Also, 0.3 mg/kg produced 54% inhibition in vivo in the assay on Rattus norvegicus [7].

For `Cc1ccc(-c2cc(C(C)C)cc(C(=O)Nc3nn[nH]n3)n2)cc1`, testing at 3 mg/kg in the assay with Rattus norvegicus [3] gave an inhibition in vivo of 42%. Also, in the assay on Rattus norvegicus [4], the inhibition in vivo at 1 mg/kg was 20%.

For the molecule `Nc1cccc(-c2cccc(C(=O)Nc3nn[nH]n3)n2)c1`, in the assay on Rattus norvegicus [8], the inhibition in vivo at 3 mg/kg worked out at 0%. This molecule also registered an inhibition in vivo at 10 mg/kg in the assay with Rattus norvegicus [9] of 57%.

As for `Cc1ccc(-c2cc(Cl)cc(C(=O)Nc3nn[nH]n3)n2)cc1C`, testing at 10 mg/kg in the assay with Rattus norvegicus [9] gave an inhibition in vivo of 58%. In the assay on Rattus norvegicus [6], this molecule showed an inhibition in vivo at 3 mg/kg of 32%.

In the assay on Rattus norvegicus [8], `COc1ccc(-c2cc(C)cc(C(=O)Nc3nn[nH]n3)n2)cc1` displayed an inhibition in vivo at 3 mg/kg of 43%. In the assay on Rattus norvegicus [9], this molecule returned an inhibition in vivo at 10 mg/kg of 52%.

Take `COc1cc(-c2cccc(C(=O)Nc3nn[nH]n3)n2)cc(OC)c1OC`: in the assay on Rattus norvegicus [5], testing at 10 mg/kg gave an inhibition in vivo of 45%. The same molecule gave an inhibition in vivo at 3 mg/kg with Rattus norvegicus [6] of 15%.

Regarding `CCCCc1ccc(-c2cc(CC(C)C)cc(C(=O)Nc3nn[nH]n3)n2)cc1`, in the assay with Rattus norvegicus [5], the inhibition in vivo at 10 mg/kg was 13%. Moreover, at 3 mg/kg the inhibition in vivo with Rattus norvegicus [6] was 3%.

`COc1cc(C(=O)Nc2nn[nH]n2)nc(-c2ccccc2OC)c1`: in the assay on Rattus norvegicus [8], the inhibition in vivo at 3 mg/kg was 68%. In the assay on Rattus norvegicus [7], this molecule registered an inhibition in vivo at 0.3 mg/kg of 35%. The molecule further gave an inhibition in vivo at 1 mg/kg with Rattus norvegicus [4] of 41%.

`COc1cc(C(=O)Nc2nn[nH]n2)nc(-c2ccc(OC)c(OC)c2)c1`: the inhibition in vivo at 10 mg/kg with Rattus norvegicus [2] turned out to be 51%. The same molecule returned an inhibition in vivo at 3 mg/kg in the assay on Rattus norvegicus [3] of 62%. The molecule further displayed an inhibition in vivo at 1 mg/kg in the assay on Rattus norvegicus [4] of 18%.

For the molecule `CCCOc1cc(C(=O)Nc2nn[nH]n2)nc(-c2ccccc2)c1`, at 3 mg/kg the inhibition in vivo in the assay with Rattus norvegicus [8] was 100%. This molecule also gave an inhibition in vivo at 0.3 mg/kg in the assay on Rattus norvegicus [13] of 0%. In addition, the inhibition in vivo at 1 mg/kg with Rattus norvegicus [10] stood at 27%.
